Test results: ChEMBL document CHEMBL1122207, “Antitumor agents. 2. Bisguanylhydrazones of anthracene-9,10-dicarboxaldehydes” (1982)

Key:
Type in all cases: functional
[1] = organism: Mus musculus; test: Cures is the number of survivors of the total treated animals(12 mice) with P-388 leukemia, at 30 days.
In short: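 BDF1 or CDF1 mice given 10^6 ascitic P-388 leukemia cells ip, then treated ip on days 1, 5 and 9. Cures are survivors over total treated at 30 days.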

[2] = test system: Mus musculus; test: Percent increase in median life span of BDF1 mice with B-16 melanoma at dose 6.2 mg/kg administered intraperitoneally; 1-9 days of ip treatment relative to tumor inoculation; conditions: BDF1, B16, ip, route intraperitoneal
In short: (§1)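 BDF1 mice were implanted ip with a homogenate from 0.05 g of B-16 melanoma. Ip dosing ran on days 1-9, starting 24 h after implant, in dose-response studies following NCI protocols. The read-out was percent increase in life span (ILS). T/C ≥125% was taken as significant.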

[3] = test system: Mus musculus; test: Percent increase in median life span of BDF1 mice with advanced L-1210 leukemia at dose 12.5 mg/kg administered intraperitoneally; treatment day +2 iv; conditions: L1210
[4] = test system: Mus musculus; test: Percent increase in median life span of BDF1 mice with P-388 leukemia at dose 12.5 mg/kg administered intraperitoneally; Range is 100-120% 1, 5, 9 days of ip treatment relative to tumor inoculation; conditions: BDF1, P388, ip, 216 h, route intraperitoneal
In short: (§2)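 BDF1 or CDF1 mice given 10^6 ascitic leukemia cells ip, then dosed ip on days 1, 5 and 9. Read-out is percent increase in life span versus untreated controls. Cures were scored as survivors/total at 30 days; when cures reached 50% or more, the run was extended until a specific ILS could be calculated. T/C ≥125% counted as significant.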

[5] = organism: Mus musculus; test: Cures is the number of survivors of the total treated mice (6) with advanced L-1210 leukemia, at 30 days.
In short: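 Advanced L-1210 leukemia, with ip treatment on days 5, 9 and 13 relative to tumor inoculation.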

[6] = organism: Mus musculus; test: Cures is the number of survivors of the total treated mice (10) with B-16 melanoma, at 60 days.
In short: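 BDF1 mice were implanted ip with a homogenate from 0.05 g of B-16 melanoma and dosed ip on days 1-9. Cures are survivors over total at 60 days.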

[7] = test system: Mus musculus; test: Percent tumor inhibition at non-lethal dose was determined in BDF1 mice with madison lung 109 leukemia; 1, 5, 9 days of sc treatment relative to tumor inoculation
[8] = organism: Mus musculus; test: Cures is the number of survivors of the total treated mice (8) with Colon 26, at 60 days.
[9] = test system: Mus musculus; test: Percent increase in median life span of BDF1 mice with advanced P-388 leukemia at dose 25 mg/kg administered intraperitoneally; 4, 8, 12 days of ip treatment relative to tumor inoculation; conditions: P388, ip, 288 h, route intraperitoneal
[10] = test system: Mus musculus; test: Percent increase in median life span of BDF1 mice with advanced L-1210 leukemia at dose 200 mg/kg administered intraperitoneally; treatment day +2 iv; conditions: L1210
[11] = test system: Mus musculus; test: Percent increase in median life span of BDF1 mice with Colon 26 at dose 25 mg/kg administered intraperitoneally; 1, 5, 9 days of ip treatment relative to tumor inoculation; conditions: BDF1, Colon 26, ip, 216 h, route intraperitoneal
[12] = test system: Mus musculus; test: Percent increase in median life span of BDF1 mice with madison lung 109 leukemia administered intraperitoneally
[13] = test system: Mus musculus; test: Percent increase in median life span of BDF1 mice with P-388 leukemia at dose 100 mg/kg administered intraperitoneally; 1, 5, 9 days of ip treatment relative to tumor inoculation; conditions: BDF1, P388, ip, 216 h, route intraperitoneal; in short: as §2
[14] = test system: Mus musculus; test: Percent increase in median life span of BDF1 mice with B-16 melanoma at dose 25 mg/kg administered intraperitoneally; 1-9 days of ip treatment relative to tumor inoculation; conditions: BDF1, B16, ip, route intraperitoneal; in short: as §1

| SMILES | Cures [1] | ILS at 6.2 mg/kg [2] [%] | ILS at 12.5 mg/kg [3] [%] | ILS at 12.5 mg/kg [4] [%] | Cures [5] | Cures [6] | Inhibition [7] [%] | Cures [8] | ILS at 25 mg/kg [9] [%] | ILS at 200 mg/kg [10] [%] | ILS at 25 mg/kg [11] [%] | ILS [12] [%] | ILS at 100 mg/kg [13] [%] | ILS at 25 mg/kg [14] [%] |
| --- | --- | --- | --- | --- | --- | --- | --- | --- | --- | --- | --- | --- | --- | --- |
| CC1(C)CNC(N/N=C/c2c3ccccc3c(/C=N/NC3=NCC(C)(C)N3)c3ccccc23)=N1.Cl.Cl | 0 | > 248 | 28 | 100 | 0 | 5 | – | – | – | – | – | – | – | – |
| CC1(C)CN=C(N/N=C/c2c3ccccc3c(/C=N/NC3=NCC(C)(C)CN3)c3ccccc23)NC1.Cl.Cl | – | – | – | – | 0 | 4 | 31 | 0 | 88 | 29 | 153 | <25 | 205 | 143 |
